The source of these data is article PMC10806771 (Chemical Science, 2023).

The target of data set [1] is T1, trastuzumab (Homo sapiens, UniProt P01857). As to the kind of experiment: Template-directed conjugation to trastuzumab, LC-FTMS analysis. Type of data set: biochemical. The note with it: payload transferred with Fc-III-L6Orn carbonate reactive conjugate.
For data set [2] the following is noted: cited from earlier work.
Data set [3] concerns mice bearing MDA-MB-231 (PD-L1hi) tumor xenograft. Nature of the data set: [64Cu]Cu-atezolizumab biodistribution study. Type of data set: in vivo, mouse. Particulars: n = 4, ± SD. The method, boiled down: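 Each received an i.v. dose of 0.25 MBq labelled conjugate (0.05 μg), given with 49.95 μg unlabelled parent antibody to saturate nonspecific Fc receptors. Animals were killed at 2, 24 and 48 h; organs collected, weighed and counted, and results given as %ID g−1. Blocking group at 24 h: co-injected 2 mg unlabelled antibody per mouse. n = 4 per group.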

The test system of data set [4] is mice bearing MDA-MB-231 xenograft. Nature of the data set: [64Cu]Cu-atezolizumab PET/CT imaging study. Particulars: 9 MBq i.v.; 2, 24, 48 h. Type of data set: in vivo, mouse.
For data set [5], the target named is T1, trastuzumab. As to the kind of experiment: Random conjugation experiments with trastuzumab, LC-FTMS. Type of data set: biochemical. Particulars: 10 eq., 16h, RT, pH 9.5.
Setting [6] is: 24 h p.i. + blocking (2 mg cold atezolizumab).

“Also recorded” adds a separate entry of the source.

T1 sequence (P01857 1-330 isoform P01857-1): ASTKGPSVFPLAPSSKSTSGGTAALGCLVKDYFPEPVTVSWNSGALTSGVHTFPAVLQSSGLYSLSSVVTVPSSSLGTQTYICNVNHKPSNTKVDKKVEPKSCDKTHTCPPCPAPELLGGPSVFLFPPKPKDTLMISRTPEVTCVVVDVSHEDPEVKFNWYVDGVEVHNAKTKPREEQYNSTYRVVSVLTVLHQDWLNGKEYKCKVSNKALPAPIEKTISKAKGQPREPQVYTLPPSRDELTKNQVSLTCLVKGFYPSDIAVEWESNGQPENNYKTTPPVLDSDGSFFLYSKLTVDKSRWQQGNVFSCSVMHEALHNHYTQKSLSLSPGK

Regarding DCAWH N GELVWCT NH2 (disulfide) [FITC], on trastuzumab [1], the “Labeled mAb” value stood at 95% and the “Selectivity Fc/Fab” value is given as “Fc selective”.
Consider PNU-159682, for which, on trastuzumab [1], the “Labeled mAb” value stood at 46% and the “Selectivity Fc/Fab” value is recorded as 5.40. Further, in data set [2], the “Cytotoxicity relative to doxorubicin” value was “more than thousandfold increased cytotoxicity compared to doxorubicin”.
For the molecule DCAWH N GELVWCT NH2 (disulfide) [DM4], at trastuzumab [1], the “Labeled mAb” value was 68% and the “Selectivity Fc/Fab” value was determined as 6.80.
The matching figures for DCAWH N GELVWCT NH2 (disulfide) [DM1]: 73% and 5.70.
Take “[^64Cu]Cu-atezolizumab: atezolizumab-NODAGA prepared with Fc-III-L6Orn-carbonate-NODAGA, radiolabeled with copper-64”: in data set [3] (2 h p.i., i.v. 0.25 MBq), the “Biodistribution, Blood” value is reported as 6.3 ± 3.8 % ID g^−1; the “Biodistribution, Bone” value was found to be 2.5 ± 0.4 % ID g^−1; the “Biodistribution, Heart” value is 7.8 ± 0.6 % ID g^−1; the “Biodistribution, Kidney” value came out at 11.8 ± 1.3 % ID g^−1. In data set [3] (2 h p.i., i.v. 0.25 MBq), the “Biodistribution, Large intestine” value stood at 1.2 ± 0.5 % ID g^−1; the “Biodistribution, Liver” value is 8.2 ± 0.1 % ID g^−1; the “Biodistribution, Lung” value amounted to 14.3 ± 1 % ID g^−1; the “Biodistribution, Muscle” value is 1.3 ± 0.1 % ID g^−1. Further, in data set [3] (2 h p.i., i.v. 0.25 MBq), the “Biodistribution, Pancreas” value stood at 1.8 ± 1.6 % ID g^−1; the “Biodistribution, Skin” value worked out at 1.1 ± 0.3 % ID g^−1; the “Biodistribution, Small intestine” value was 3.8 ± 0.9 % ID g^−1; the “Biodistribution, Spleen” value came to 28.1 ± 4 % ID g^−1. In data set [3] (2 h p.i., i.v. 0.25 MBq), the “Biodistribution, Stomach” value was 1.6 ± 0.6 % ID g^−1 and the “Biodistribution, Tumor (MDA-MB-231)” value worked out at 5 ± 1.2 % ID g^−1. In data set [3] (setting [6]), the “Biodistribution, Blood” value is on record as 10.9 ± 0.9 % ID g^−1; the “Biodistribution, Bone” value is reported as 1.7 ± 0.1 % ID g^−1; the “Biodistribution, Heart” value is on record as 4 ± 0.3 % ID g^−1; the “Biodistribution, Kidney” value amounted to 4.2 ± 0.1 % ID g^−1. Also, in data set [3] (setting [6]), the “Biodistribution, Large intestine” value is 2.7 ± 0.2 % ID g^−1; the “Biodistribution, Liver” value is reported as 5.3 ± 0.6 % ID g^−1; the “Biodistribution, Lung” value stood at 6.4 ± 0.7 % ID g^−1; the “Biodistribution, Muscle” value turned out to be 1 ± 0.2 % ID g^−1. In data set [3] (setting [6]), the “Biodistribution, Pancreas” value amounted to 3.6 ± 0.2 % ID g^−1; the “Biodistribution, Skin” value was 2.5 ± 0.4 % ID g^−1; the “Biodistribution, Small intestine” value was determined as 2.6 ± 0.1 % ID g^−1; the “Biodistribution, Spleen” value is listed as 17.9 ± 0.1 % ID g^−1. Further, in data set [3] (setting [6]), the “Biodistribution, Stomach” value amounted to 1.5 ± 0.3 % ID g^−1 and the “Biodistribution, Tumor (MDA-MB-231)” value is 4.3 ± 1 % ID g^−1. In addition, in data set [3] (24 h p.i., i.v. 0.25 MBq), the “Biodistribution, Blood” value stood at 3.1 ± 1.7 % ID g^−1; the “Biodistribution, Bone” value is recorded as 4.2 ± 1.7 % ID g^−1; the “Biodistribution, Heart” value came to 6.8 ± 0.5 % ID g^−1; the “Biodistribution, Kidney” value is on record as 11.9 ± 1.3 % ID g^−1. For the same molecule, in data set [3] (24 h p.i., i.v. 0.25 MBq), the “Biodistribution, Large intestine” value stood at 6.1 ± 0.9 % ID g^−1; the “Biodistribution, Liver” value is 11.8 ± 1.9 % ID g^−1; the “Biodistribution, Lung” value stood at 14.2 ± 1.9 % ID g^−1; the “Biodistribution, Muscle” value is listed as 2.8 ± 0.6 % ID g^−1. In data set [3] (24 h p.i., i.v. 0.25 MBq), the “Biodistribution, Pancreas” value is reported as 9.6 ± 3.6 % ID g^−1; the “Biodistribution, Skin” value was determined as 2.7 ± 0.7 % ID g^−1; the “Biodistribution, Small intestine” value stood at 8.7 ± 0.9 % ID g^−1; the “Biodistribution, Spleen” value was determined as 42.8 ± 10.7 % ID g^−1. In data set [3] (24 h p.i., i.v. 0.25 MBq), the “Biodistribution, Stomach” value was found to be 4.5 ± 2.3 % ID g^−1 and the “Biodistribution, Tumor (MDA-MB-231)” value was determined as 11.4 ± 1.8 % ID g^−1. Besides, in data set [3] (48 h p.i., i.v. 0.25 MBq), the “Biodistribution, Blood” value came out at 2 ± 1.2 % ID g^−1; the “Biodistribution, Bone” value is recorded as 2.2 ± 0.4 % ID g^−1; the “Biodistribution, Heart” value was 3.8 ± 0.6 % ID g^−1; the “Biodistribution, Kidney” value stood at 8 ± 1.8 % ID g^−1. Also, in data set [3] (48 h p.i., i.v. 0.25 MBq), the “Biodistribution, Large intestine” value turned out to be 3.7 ± 1 % ID g^−1; the “Biodistribution, Liver” value was found to be 8.5 ± 1.6 % ID g^−1; the “Biodistribution, Lung” value stood at 6.6 ± 0.7 % ID g^−1; the “Biodistribution, Muscle” value was determined as 1.1 ± 0.1 % ID g^−1. Besides, in data set [3] (48 h p.i., i.v. 0.25 MBq), the “Biodistribution, Pancreas” value was determined as 3.1 ± 0.2 % ID g^−1; the “Biodistribution, Skin” value is listed as 2 ± 0.8 % ID g^−1; the “Biodistribution, Small intestine” value is 4.8 ± 1.3 % ID g^−1; the “Biodistribution, Spleen” value came out at 21.3 ± 6.5 % ID g^−1. Further, in data set [3] (48 h p.i., i.v. 0.25 MBq), the “Biodistribution, Stomach” value stood at 2.1 ± 0.5 % ID g^−1 and the “Biodistribution, Tumor (MDA-MB-231)” value was found to be 5.5 ± 2.1 % ID g^−1. The “PET observations” value in data set [4] was “an important uptake of the radiotracer was observed in liver and in spleen; also recorded: increased contrast of the tumor over time with an optimum at 24 h”.
Take “DCAWH N GELVWCT NH2 (disulfide) [NODAGA]”: at trastuzumab [1], the “Labeled mAb” value came out at 97% and the “Selectivity Fc/Fab” value is “Fc selective”.
For `O=C(O)CN1CCN(CC(=O)O)CCN(CC(=O)ON2C(=O)CCC2=O)CCN(CC(=O)O)CC1` [DOTA-NHS], on trastuzumab [5], the “Labeled mAb” value was 73% and the “Selectivity Fc/Fab” value is on record as 1.46.
